Measurements of several laboratories.
Protocols differ between the studies behind these lines.
Effect on: cell growth or viability

SMILES	cell line	technique	concentration	time	endpoint	result
Oc1ccc(Nc2nc(-c3ccc(Cl)cc3)cs2)cc1	A375M	MTS		24 h	IC50	> 100000 nM
S=C([S][Au-][P+](CCCCCC[P+]([Au-][S]C(=S)n1cccn1)(c1ccccc1)c1ccccc1)(c1ccccc1)c1ccccc1)n1cccn1	HCC 2998				GI50	759 nM
COc1ccc(-c2ccc(-c3ccc(C(=N)N)nc3)s2)cc1	SNB-75	SRB			GI50	1550 nM
COc1cccc(Oc2ccccc2NC(=O)CNC(=O)c2cccc3ccccc23)c1	HCC 2998	SRB		48 h	GI50	1260 nM
COc1cc(-c2cn(-c3ccccc3)nn2)cc(OC)c1OC	CCRF-CEM			48 h	CC50	34600 nM
Cc1ccc(C)c(COc2cc(NC(=O)c3ccc4c(c3)OCO4)ccc2N(C)S(C)(=O)=O)c1	HCC 2998	SRB		48 h	GI50	120 nM
CC(C)C[C@H](NC(=O)[C@H](Cc1ccccc1)NC(=O)c1cnccn1)B(O)O	OCI-AML-5	ATP luminescence			IC50	18 nM
Cc1cc(C)n(C(=S)[S][Au][PH](CCCCCC[PH]([Au][S]C(=S)n2nc(C)cc2C)(c2ccccc2)c2ccccc2)(c2ccccc2)c2ccccc2)n1	HCC 2998				GI50	252 nM
COc1ccc(C2=Nn3c(NN=C4C(=O)Nc5ccc(OC)cc54)nnc3SC2)cc1	UACC-257	SRB	10 µM		inhibition	20%
COc1cc(-c2ccc(-c3ccc(C(=N)N)nc3)s2)cc(OC)c1OC	SNB-75	SRB			GI50	1500 nM
COc1cc(OC)cc(-c2cn(-c3cc(=O)oc4ccc(Br)cc34)nn2)c1	CCRF-CEM			48 h	CC50	10500 nM
O=C1Nc2ccccc2C1=NNc1nnc2n1N=C(c1ccccc1)CS2	SNB-75	SRB	10 µM		inhibition	35%
